In ChEMBL document CHEMBL1125917, “Synthesis of halogen-substituted 1,5-benzothiazepine derivatives and their vasodilating and hypotensive activities” (1991):

How the values were obtained:
Canis familiaris [1] = organism: Canis familiaris; assay: Antihypertensive activity expressed as the ratio of the potency evaluated by increased vertebral blood flow (VBF) to that of diltiazem.; assay type: functional, Canis lupus familiaris
Summary of the method: (§1)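 Anesthetized dogs; compounds given intraarterially. Vertebral blood flow recorded, and a dose-response curve built from peak responses. Potency given as ratio to diltiazem, calculated from the dose-response curves. Half duration is the time, in minutes, that blood flow stays at one-half of the maximum change.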

Canis familiaris [2] = assay: Antihypertensive activity by the increase in the vertebral blood flow in anesthetized dogs expressed as duration of half of the maximum change in blood flow.; assay type: functional, Canis lupus familiaris; summary of the method: as §1
Rattus norvegicus [3] = assay: Change in blood pressure in spontaneously hypertensive rats 1 hr following 30 mg/kg p.o.; assay type: functional; conditions: route oral
Summary of the method: (§2)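 Male spontaneously hypertensive rats, fasted 20 h. Compounds dissolved in deionized water and given orally (30 mg/kg; some at 100 mg/kg). Blood pressure measured by tail-cuff in conscious animals. Change (mmHg) taken from the predosing value at 1 and 4 h, or 1 and 5 h, after dosing. N = 3-6.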

Cavia porcellus [4] = organism: Cavia porcellus; assay: Increase in the coronary blood flow (CBF) was determined in isolated guinea pig heart at a dose of 100 ug/heart; assay type: functional
Summary of the method: (§3)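 Hartley guinea pig hearts perfused by the Langendorff method with modified Locke-Ringer solution containing defibrinated rabbit blood, at 40 cm H2O and 29 ± 1 °C. Compounds in saline injected into the aortic cannula at 3, 10, 30 or 100 μg/heart. Coronary flow measured by drop counter; graded by the lowest dose giving an increase of at least 0.5 mL/min.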

Rattus norvegicus [5] = assay: Hypotensive activity in SHR (spontaneously hypertensive rats) expressed as change in blood pressure(mmHg) after 4 hr dosing at a concentration of 30 mg/kg; assay type: functional; summary of the method: as §2
Cavia porcellus [6] = organism: Cavia porcellus; assay: Increase in the coronary blood flow (CBF) was determined in isolated guinea pig heart at a dose of 30 ug/heart; assay type: functional, Artery; summary of the method: as §3

SMILES | Potency ratio (Canis familiaris [1]) | Half duration (Canis familiaris [2]) [min] | Change in blood pressure (Rattus norvegicus [3]; 30 mg/kg) [delta mmHg] | Increase in CBF (Cavia porcellus [4]) [mL/min] | Change in blood pressure (Rattus norvegicus [5]; 30 mg/kg) [delta mmHg] | Increase in CBF (Cavia porcellus [6]) [mL/min] | Change in blood pressure (Rattus norvegicus [3]) [delta mmHg] | Change in blood pressure (Rattus norvegicus [5]) [delta mmHg]
CC(=O)OC1C(=O)N(CCN(C)C)c2ccc(Cl)cc2SC1c1ccc(C)cc1 (stereo not drawn) | 0.37 | 61 |  |  |  |  |  | 
COc1ccc(C2Sc3cc(Cl)ccc3N(CCN(C)C)C(=O)C2O)cc1 (single isomer, unassigned; (-)) | 0.02 | 23 | 1 | <0.5 | -20 |  |  | 
COc1ccc(C2Sc3c(Cl)cccc3N(CCN(C)C)C(=O)C2OC(C)=O)cc1.Cl (stereo in doubt; 2cc) | 0.75 | 72 |  |  |  | >0.5 |  | 
COc1ccc(C2Sc3cc(Cl)ccc3N(CCN(C)C)C(=O)C2OC(C)=O)cc1.Cl (single isomer, unassigned; (-)) | 0.06 | 36 | -6 | <0.5 | -22.7 |  |  | 
CCOC(=O)OC1C(=O)N(CCN(C)C)c2ccc(F)cc2SC1c1ccc(OC)cc1 (stereo not drawn) | 0.16 | 33 |  | >0.5 |  |  |  | 
COc1ccc(C2Sc3cc(Cl)c(Cl)cc3N(CCN(C)C)C(=O)C2O)cc1.Cl (stereo not drawn) | 0.29 | 36 |  | >0.5 |  |  |  | 
Cc1ccc(C2Sc3cc(Cl)ccc3N(CCN(C)C)C(=O)C2O)cc1 (stereo not drawn) | 0.52 | 31 |  |  |  |  |  | 
COc1ccc(C2Sc3cc(Cl)ccc3N(CCN(C)C)C(=O)C2O)cc1 (single isomer, unassigned; (+)) | 0.94 | 46 | -13.3 | >0.5 | -51.7 |  |  | 
COc1ccc(C2Sc3cc(Cl)c(Cl)cc3N(CCN(C)C)C(=O)C2OC(C)=O)cc1.Cl (stereo not drawn) | 0.51 | 53 |  |  |  | >0.5 |  | 
CCCCNC(=O)OC1C(=O)N(CCN(C)C)c2ccc(F)cc2SC1c1ccc(OC)cc1 (stereo not drawn) | 0.16 | 58 |  |  |  | >0.5 |  | 
COc1ccc(C2Sc3cc(Cl)ccc3N(CCN(C)C)C(=O)C2OC(=O)c2ccc([N+](=O)[O-])cc2)cc1 (stereo not drawn) | 0.05 | 75 |  | >0.5 |  |  |  | 
COc1ccc(C2Sc3c(Cl)cccc3N(CCN(C)C)C(=O)C2OC(C)=O)cc1.Cl (single isomer, unassigned; (+)) | 0.83 | 74 |  |  |  |  | -73.7 | -54.3
COc1ccc(C2Sc3c(Cl)cccc3N(CCN(C)C)C(=O)C2OC(C)=O)cc1.Cl (single isomer, unassigned; (-)) | 0.06 | 22 |  | <0.5 |  |  |  | 
CCN(CC)CCN1C(=O)C(O)C(c2ccc(OC)cc2)Sc2cc(Cl)ccc21 (single isomer, unassigned; (+)) | 0.32 | 31 |  | >0.5 |  |  |  | 
Cc1ccc(C2Sc3cc(Cl)ccc3N(CCN(C)C)C(=O)C2OC(=O)c2ccc([N+](=O)[O-])cc2)cc1 (stereo not drawn) | 0.08 | 84 |  |  |  |  |  | 
CCCCC(=O)OC1C(=O)N(CCN(C)C)c2ccc(Cl)cc2SC1c1ccc(OC)cc1 (single isomer, unassigned; (+)) | 0.67 | 42 |  |  |  |  | -46 | -39
COc1ccc(C2Sc3cc(Cl)ccc3N(CCN(C)C)C(=O)C2O)cc1.Cl (stereo not drawn) | 0.76 | 39 |  | >0.5 |  |  |  | 
COc1ccc(C2Sc3ccc(Cl)cc3N(CCN(C)C)C(=O)C2OC(C)=O)cc1.Cl (single isomer, unassigned; (+)) | 0.93 | 29 |  | >0.5 |  |  |  | 
CCCN(C)CCN1C(=O)C(O)C(c2ccc(OC)cc2)Sc2cc(Cl)ccc21 (stereo not drawn) | 0.24 | 35 |  | >0.5 |  |  | -20 | -27.3
COc1ccc(C2Sc3cc(Cl)ccc3N(CCN(C)C)C(=O)C2OC(=O)c2ccc([N+](=O)[O-])cc2Cl)cc1 (single isomer, unassigned; (+)) | 0.08 | 118 |  | >0.5 |  |  |  | 
COc1ccc(C2Sc3cc(Cl)ccc3N(CCN(C)C)C(=O)C2OC(C)=O)cc1.Cl (single isomer, unassigned; (+)) | 1.7 |  | -86 |  | -68 |  |  | 

SMILES | Potency ratio (Canis familiaris [1]) | Half duration (Canis familiaris [2]) [min] | Change in blood pressure (Rattus norvegicus [3]; 30 mg/kg) [delta mmHg] | Increase in CBF (Cavia porcellus [4]) [mL/min] | Change in blood pressure (Rattus norvegicus [5]; 30 mg/kg) [delta mmHg] | Increase in CBF (Cavia porcellus [6]) [mL/min] | Change in blood pressure (Rattus norvegicus [3]) [delta mmHg] | Change in blood pressure (Rattus norvegicus [5]) [delta mmHg]
COc1ccc(C2Sc3c(Cl)cccc3N(CCN(C)C)C(=O)C2O)cc1 (single isomer, unassigned; (-)) | 0.02 | 21 |  | <0.5 |  |  |  | 
C=CCN(C)CCN1C(=O)C(O)C(c2ccc(OC)cc2)Sc2cc(Cl)ccc21 (single isomer, unassigned; (+)) | 0.23 | 34 |  |  |  |  |  | 
COc1ccc(C2Sc3c(ccc(Cl)c3Cl)N(CCN(C)C)C(=O)C2OC(C)=O)cc1.Cl (stereo not drawn) | 0.35 | 156 |  | >0.5 |  |  |  | 
COc1ccc(C2Sc3cc(F)ccc3N(CCN(C)C)C(=O)C2OC(C)=O)cc1.Cl (stereo not drawn) | 0.37 | 71 |  | >0.5 |  |  | -64 | -50
Cc1ccc(C2Sc3cc(Cl)ccc3N(CCN(C)C)C(=O)C2OC(=O)c2ccc([N+](=O)[O-])cc2Cl)cc1 (stereo not drawn) | 0.05 | 156 |  |  |  |  |  | 
CCN(CC)CCN1C(=O)C(OC(C)=O)C(c2ccc(OC)cc2)Sc2cc(Cl)ccc21 (stereo not drawn) | 0.55 | 48 |  | >0.5 |  |  |  | 
COc1ccc(C2Sc3c(F)cccc3N(CCN(C)C)C(=O)C2OC(C)=O)cc1.Cl (stereo not drawn) | 0.34 | 43 |  | >0.5 |  |  | -39 | -60.3
C#CCN(C)CCN1C(=O)C(O)C(c2ccc(OC)cc2)Sc2cc(Cl)ccc21 (stereo not drawn) | 0.06 | 28 |  |  |  |  |  | 
COc1ccc(C2Sc3cc(Cl)ccc3N(CCN(C)C)C(=O)C2OC(=O)c2ccc(C)cc2)cc1 (stereo not drawn) | 0.33 | 140 |  |  |  |  |  | 
CCN(C)CCN1C(=O)C(OC)C(c2ccc(OC)cc2)Sc2cc(Cl)ccc21 (single isomer, unassigned; (+)) | 0.5 | 41 |  |  |  |  |  | 
COc1ccc(C2Sc3cccc(Cl)c3N(CCN(C)C)C(=O)C2OC(C)=O)cc1.Cl (stereo not drawn) | 0.62 | 53 |  | >0.5 |  |  | -22 | -13.7
COc1ccc(C2Sc3ccc(Cl)cc3N(CCN(C)C)C(=O)C2OC(C)=O)cc1.Cl (stereo in doubt; (-)-2ll) | 0.03 | 12 |  | <0.5 |  |  |  | 
COc1ccc(C2Sc3cc(F)ccc3N(CCN(C)C)C(=O)C2OC(=O)c2ccc(C)cc2)cc1 (stereo not drawn) | 0.26 | 62 |  |  |  |  |  | 
CCN(C)CCN1C(=O)C(O)C(c2ccc(OC)cc2)Sc2cc(Cl)ccc21 (stereo not drawn) | 0.28 | 38 |  | >0.5 |  |  | -21.3 | -39.3
COc1ccc(C2Sc3ccc(Cl)cc3N(CCN(C)C)C(=O)C2O)cc1 (single isomer, unassigned; (+)) | 0.17 | 24 |  | <0.5 |  |  |  | 
COc1ccc(C2Sc3cc(F)ccc3N(CCN(C)C)C(=O)C2O)cc1.Cl (stereo not drawn) | 0.37 | 40 |  | >0.5 |  |  |  | 
CCN(C)CCN1C(=O)C(OC(C)=O)C(c2ccc(OC)cc2)Sc2cc(Cl)ccc21 (stereo in doubt; 2o) | 0.74 | 60 |  |  |  |  |  | 
CCCC(=O)OC1C(=O)N(CCN(C)C)c2ccc(Cl)cc2SC1c1ccc(OC)cc1 (single isomer, unassigned; (+)) | 0.8 | 41 |  |  |  |  | -30 | -28
COc1ccc(C2Sc3c(F)cccc3N(CCN(C)C)C(=O)C2O)cc1.Cl (stereo not drawn) | 0.14 | 33 |  | >0.5 |  |  |  | 
COc1ccc(C2Sc3cc(Cl)ccc3N(CCN(C)C)C(=O)C2OC(C)=O)cc1.Cl (stereo in doubt; 2w) | 0.01 | 31 |  |  |  |  |  | 
Cc1ccc(C2Sc3cc(Cl)ccc3N(CCN(C)C)C(=O)C2OC(=O)c2ccc(Cl)cc2[N+](=O)[O-])cc1 (stereo not drawn) | 0.02 | 140 |  |  |  |  |  | 
